MC4R antag cAMP: blocks human MC4R cAMP signaling. MC4R-expressing cells, MTII-stimulated cAMP, LANCE TR-FRET. inhibition, % at 6.5 µM. P32245. hit rate 0.48% among 360,000. AID 540295;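 active = inhibition above its plate's cutoff, the mean of tested wells on that plate plus 3 SD, cut at about 29% in these data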;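 note: 0% = Melanotan II alone and 100% = Melanotan II plus saturating MCL0020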
Target sequence (P32245 whole entry, looked up): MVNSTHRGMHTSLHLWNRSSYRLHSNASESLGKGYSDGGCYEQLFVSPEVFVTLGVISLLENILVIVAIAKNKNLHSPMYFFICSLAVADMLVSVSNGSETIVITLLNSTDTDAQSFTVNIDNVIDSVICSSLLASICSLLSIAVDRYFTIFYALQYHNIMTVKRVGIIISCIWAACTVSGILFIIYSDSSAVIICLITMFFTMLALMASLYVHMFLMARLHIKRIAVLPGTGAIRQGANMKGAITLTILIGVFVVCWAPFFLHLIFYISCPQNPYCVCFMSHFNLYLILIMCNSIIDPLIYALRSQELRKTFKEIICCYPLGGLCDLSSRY
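System – human MC4R-expressing U2OS cells · Also added – Melanotan II · Dosing – one concentration, 6.5 µM nominal · Timing – 30-min compound, 1-h challenge, 1-h detection, room temperature · Measured by – Eu-cAMP/anti-cAMP TR-FRET, emission 671 nm · Replicates – singlicate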
MC4R barr agon: agonists of human melanocortin 4 receptor (MC4R) beta-arrestin | U2OS MC4R beta-arrestin complementation, luminescence; percent of melanotan II response, DMSO zero | hit rate 0.98% among 360,000 | AID 540308 | P32245 | activation, % at 8.9 µM;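 active = activation above a per-plate cutoff, the mean activation of sample wells on that plate plus 3 SD, cut at about 8% in these data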
Beta apoptosis: blocks beta cell apoptosis; INS-1E cytokine-induced death, ATP luminescence, 48 h; percent of positive-control rescue, neutral wells zero; protection from apoptosis, % (no concentration beside the values); hit rate 0.8% among 300,000;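 active = Every replicate reaches about 75%, or at least half do and their mean reaches it too, limit read from the data; inconclusive = At least half of replicates reach the limit but their mean does not; inactive = Under half of replicates reach the limit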;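 note: 0% = cytokine-treated negative control wells and 100% = positive control rescue; higher means more ATP so stronger rescue from cytokine killing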
TMEM16A act: mouse TMEM16A channel activation, primary screen | Q8BHY3 | HEK293 TMEM16A/YFP-H148Q/I152L, iodide quench fluorescence; active compounds read low | B-score at 10 µM | hit rate 0.3% among 340,000;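 active = fluorescence-ratio B-score plate-corrected deviation score at least 3 library SD below zero, with starting fluorescence score within 5 deviations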;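 note: channel opened by trigger with iodide after compound preincubation; score built on the fluorescence ratio of max minus min over baseline; more negative score means more quench and so TMEM16A activation or potentiation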
TMEM16A inh: inhibitors of mouse TMEM16A calcium-activated chloride channel | Q8BHY3 | HEK293 TMEM16A/YFP iodide influx fluorescence, ionomycin | normalized B-score (activity score, 25-100; higher = stronger inhibition) at 10 µM | hit rate 1.2% among 310,000;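 active = ratio plate-corrected score three or more library SD toward inhibition, starting fluorescence score within five deviations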;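 note: score derived from kinetic fluorescence span divided by baseline fluorescence per well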
CSC inhib: blocks cancer stem cells | cancer stem cell-like cells viability, luminescence | inhibition, % at 7.5 µM | hit rate 1.1% among 300,000; in the data active = inhibition above about 75%; inconclusive = no clear call, values can overlap the other calls; tested in HMLE shEcad cells
cAMP nonselect: U2OS forskolin cAMP inhibition counter-screen | hit rate 26% among 1,600 | shares compounds with MC4R antag cAMP | parental U2OS, LANCE TR-FRET | inhibition, % at 6.5 µM | AID 602193;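 active = mean inhibition over triplicates above the low-control well mean plus 3 SD, set per campaign, cut at about 13% in these data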;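 note: signal is single emission at 671 nm which falls as cellular cAMP rises; 0% = forskolin-stimulated wells and 100% = buffer without forskolin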
MC4R antag conf: human MC4R cAMP antagonism confirmation; shares compounds with MC4R antag cAMP; MC4R-expressing cells, MTII-stimulated cAMP, TR-FRET; inhibition, % at 6.5 µM; hit rate 27% among 1,600; in the data active = inhibition above about 29%;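 note: 0% = agonist stimulated wells alone and 100% = agonist stimulated wells plus saturating reference antagonist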
An asterisk follows results filed as active; i = inactive; ? = inconclusive; · = no result shown; ! = not confirmed by another sample. A selection: hits, their analogues and other compounds. The true share with any hit is near 3.8%.

SMILES	MC4R antag cAMP	MC4R barr agon	Beta apoptosis	TMEM16A act	TMEM16A inh	CSC inhib	cAMP nonselect	MC4R antag conf
O=C1OCCC1Sc1nc2cc(Cl)ccc2n1Cc1ccccc1 (stereo unspecified)	48*	-2	-6	i	i	-13	12	33*
Cc1c(C(=O)N(C)Cc2ccccc2)oc2ccc(S(=O)(=O)N3CCCC3)cc12	2	-1	-1	i	i	1	·	·
CNC(=O)C[C@H]1C(=O)N(c2ccccc2)C[C@@H]1C	5	-1	·	·	·	·	·	·
CC(C)Nc1ncnc2[nH]ncc12	18	-2	·	i	·	·	·	·
Cc1ccc(NC(=O)OC(C)N2CCCCC2)cc1NC(=O)OC(C)N1CCCCC1 (stereo unspecified)	4	2	·	i	·	·	·	·
O=C(Nc1ccccc1C(F)(F)F)c1c(F)cccc1Cl	30*	2	-10	i	i	-10	1	-6
O=C(Nc1cccc(C(F)(F)F)c1)Nc1ccc2nc([C@@H]3O[C@H](CO)[C@@H](O)[C@H](O)[C@H]3O)[nH]c2c1	8	0	·	·	·	·	·	·
CCCCn1c(N)c(N(CCC(C)C)C(=O)CCCc2nc3ccccc3s2)c(=O)[nH]c1=O	30*	-2	·	i	i	4	4	15
O=C(O)c1ccc(N=N/C(=N\Nc2ccc(C(=O)O)cc2)c2ccccc2)cc1	0	-4	19	i	i	15	·	·
c1cnc(N2CCN(Cc3ccc4c(c3)OCO4)CC2)nc1	6	0	-6	i	i	-6	·	·
Cn1ccsc1=NC(=O)c1ccc(S(C)(=O)=O)c([N+](=O)[O-])c1	33*	-4	-25	i	i	5	7	31*
O=C(OCc1cc(=O)n2ccsc2n1)c1ccccc1NCCO	-2	-1	-8	i	·	-11	·	·
CCC(OC(=O)c1ccc(S(C)(=O)=O)c([N+](=O)[O-])c1)C(=O)NC1C2CC3CC(C2)CC1C3 (stereo unspecified)	60*	-2	·	·	·	·	-9	12
Cn1nnnc1Sc1ncnc2scc(-c3cccc(S(C)(=O)=O)c3)c12	1	0	-59	i	·	39	·	·
Cc1ccc(-n2nnnc2CNC(=O)c2ccc3c(c2)OCO3)cc1C	6	0	1	i	i	-9	·	·
CCCCN(C(=O)c1ccncc1)c1c(N)n(CCC)c(=O)[nH]c1=O	4	1	-4	i	·	-5	·	·
CCN1CCN(C(=O)/C(C#N)=C/c2ccc(OC(F)F)cc2)CC1	-6	3	-7	i	i	-16	·	·
CC(C)CN1CCN(C(=O)COC(=O)c2ccc(S(C)(=O)=O)c([N+](=O)[O-])c2)CC1	31*	-1	·	·	·	·	23*	41*
CCOC(=O)c1c(NC(=O)CCl)sc(CN(C)C)c1-c1ccccc1	48*	-3	-14	i	i	-5	23*	41*
COc1ccc(NS(=O)(=O)c2cccc(C(=O)NNC(=O)c3cc(S(N)(=O)=O)ccc3OC)c2)cc1	-3	1	1	i	i	2	·	·
O=c1nc2n(CCO)c3ccccc3cc-2c(=O)[nH]1	-2	2	·	i	·	·	·	·
CCSC1=C(C#N)C(CC(C)C)C2=C(CCCC2=O)N1 (stereo unspecified)	34*	-2	6	i	i	4	1	14
CC(=O)Nc1ccc2nc(NC(=O)C(Cl)(Cl)Cl)sc2c1	29*	0	-5	i	i	-4	-4	-19
O=C(OCc1ccccc1F)c1cnc(Cl)c(Cl)c1	40*	-2	-1	i	i	-6	25*	38*
COc1cc(OC)cc(OC(=O)C2CCN(C(=O)c3ccc(F)cc3)CC2)c1	15	-2	0	i	i	-2	·	·
SMILES	MC4R antag cAMP	MC4R barr agon	Beta apoptosis	TMEM16A act	TMEM16A inh	CSC inhib	cAMP nonselect	MC4R antag conf
Cc1cc(O)c(C2=Nc3ccccc3SC(c3ccc(Cl)cc3)C2)c(=O)o1 (stereo unspecified)	31*	-3	3	i	i	21	3	4
CC(C)n1cc(C(=O)NC2CC(C)(C)Cc3c2cnn3-c2ccccc2)cn1 (stereo unspecified)	-3	-2	-2	i	i	-3	·	·
Cc1ccc(-c2cn3cccnc3n2)cc1NC(=O)c1cccs1	30*	2	5	i	i	-3	-5	-15
O=C(NCc1ccc2c(c1)OCO2)c1nc(Cn2ccc([N+](=O)[O-])n2)no1	31*	-1	-1	i	i	10	-2	-7
Cc1ccc(OCCNC(=O)C(C)SCC(=O)Nc2ccc(F)cc2)cc1 (stereo unspecified)	0	-1	-5	i	·	-12	·	·
CC1CCC(NC(=O)c2cccc(S(=O)(=O)N3CCOCC3)c2)CC1 (stereo unspecified)	4	1	·	·	·	·	·	·
O=C(CN1C(=O)c2cccc([N+](=O)[O-])c2C1=O)N1CCN(c2ccc(F)cc2)CC1	34*	-1	-1	i	i	-3	27*	43*
Cc1cc(S(=O)(=O)c2ccc(Cl)cc2)nc(S(=O)(=O)c2ccc(Cl)cc2)c1C#N	39*	-4	·	·	·	·	29*	28
CC(OC(=O)Cc1c[nH]c2ccccc12)C(=O)Nc1ccccc1F (stereo unspecified)	-1	-2	-5	i	i	-5	·	·
O=C(CNCCO)N1CCc2ccccc21	0	-1	0	i	i	-14	·	·
COC(=O)[C@]1(C)CCC[C@@]2(C)C3CC[C@@]4(C)C[C@]3(CCC21)CC(=O)N4 (stereo partly specified)	3	-2	-7	i	·	-10	·	·
C=CCn1c2ccccc2c(=O)c2cc(C#Cc3ccsc3)ccc21	·	·	6	·	i	20	·	·
Cc1ccc(-c2cc(C(=O)O)c3cc(Br)ccc3n2)s1	36*	0	1	i	i	8	16*	31*!
Cc1cccc(C)c1NC(=O)c1sc(N)nc1-c1ccccc1	30*	1	-6	i	i	8	-3	5
CCOc1ccc(/C=C/[N+](=O)[O-])c2ccccc12	41*	-5	6	i	i	61	12	-20

Assay outcomes from PubChem.
